From ChEMBL document CHEMBL1138932, “Synthesis and anti-hepatitis B virus activity of novel benzimidazole derivatives” (J Med Chem, 2006)
Active and inactive are the calls of the source. The calls are words filed in the database; no cut-off is given here.

Assays:
HepG2 [1] = experiment: Cytotoxicity against HepG2.2.15 cells; type: functional; details: Homo sapiens
Procedure, shortened: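 HepG 2.2.15 cells exposed to compound; CC50 taken as the concentration required for 50% extinction of the cells.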

Hepatitis B virus = experiment: Inhibition of HBV DNA replication; type: functional, organism-based
Procedure, shortened: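 Antiviral assay in HepG 2.2.15 cells; read-out is cytoplasmic HBV-DNA synthesis. IC50 is the concentration giving 50% inhibition of HBV DNA synthesis.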

HepG2 [2] = experiment: Selectivity index, CC50 for HepG2.2.15 cells/IC50 for HBV; type: functional
Procedure, shortened: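 Ratio CC50/IC50. CC50 is the concentration giving 50% extinction of HepG 2.2.15 cells. IC50 is the concentration giving 50% inhibition of cytoplasmic HBV-DNA synthesis.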

Row | SMILES | IC50 (Hepatitis B virus) [µM] | CC50 (HepG2 [1]) [µM] | Activity (Hepatitis B virus) | Selectivity index (HepG2 [2])
1 | CS(=O)(=O)n1c(CCN2C(=O)c3ccccc3C2=O)nc2cc(Cl)c(Cl)cc21 | – | 175 | inactive | –
2 | COc1ccc(S(=O)(=O)n2c(CCN3C(=O)c4ccccc4C3=O)nc3cc(Cl)c(Cl)cc32)cc1 | 7.2 | 189 | – | 26
3 | Cc1ccc(S(=O)(=O)n2c(CCN3Cc4ccccc4C3=O)nc3cc(Cl)c(Cl)cc32)cc1 | 3.4 | 23 | – | 7
4 | Cn1c(CCC2CCCCC2)nc2cc(Cl)c(Cl)cc21 | 18.5 | > 500 | – | >27
5 | Cn1c(CCc2ccco2)nc2cc(Cl)c(Cl)cc21 | – | 5.9 | inactive | –
6 | Cc1ccc(C(=O)n2c(CCN3C(=O)c4ccccc4C3=O)nc3cc(Cl)c(Cl)cc32)cc1 | 53.2 | > 1000 | – | >19
7 | O=C1c2ccccc2C(=O)N1CCc1nc2ccccc2n1S(=O)(=O)c1ccccc1 | 2.2 | 28 | – | 13
8 | Cn1c(CCc2ccccc2)nc2cc(Cl)c(Cl)cc21 | – | 15.3 | inactive | –
9 | Cc1ccc(S(=O)(=O)n2c(CCN3C(=O)c4ccccc4C3=O)nc3ccccc32)cc1 | 2.2 | 164 | – | 75
10 | Cc1ccc(S(=O)(=O)n2c(N3C(=O)c4ccccc4C3=O)nc3cc(Cl)c(Cl)cc32)cc1 | 19.4 | 122 | – | 6
11 | Cn1c(CCC2CCCO2)nc2cc(Cl)c(Cl)cc21 (centres undefined) | 10.3 | 56 | – | 5
12 | CCCc1nc2cc(Cl)c(Cl)cc2n1C | 3.9 | 24.6 | – | 6
13 | O=C1c2ccccc2C(=O)N1CCc1nc2ccccc2n1S(=O)(=O)c1cccc(C(F)(F)F)c1 | 30.4 | 10 | – | 0.3
14 | O=C1c2ccccc2C(=O)N1CCc1nc2cc(Cl)c(Cl)cc2n1S(=O)(=O)c1ccc([N+](=O)[O-])cc1 | 50.2 | 181 | – | 4
15 | O=C1c2ccccc2C(=O)N1CCc1nc2cc(Cl)c(Cl)cc2[nH]1 | 300 | 330 | – | 1
16 | Cc1ccc(Cn2c(CCN)nc3cc(Cl)c(Cl)cc32)cc1 | 1.4 | 4 | – | 3
17 | Cc1ccc(S(=O)(=O)n2c(CCN3C(=O)c4ccccc4C3=O)nc3cc(Cl)c(Cl)cc32)cc1 | 2.9 | 867 | – | 299
18 | Nc1ncnc2c1ncn2CCOCP(=O)(O)O [ADEFOVIR] | 1.3 | 203 | – | 156
19 | Cn1c(CCc2ccncc2)nc2cc(Cl)c(Cl)cc21 | 4.6 | 35.8 | – | 8
20 | Cn1c(CCc2cccs2)nc2cc(Cl)c(Cl)cc21 | – | 16 | inactive | –
21 | O=C1c2ccccc2C(=O)N1CCc1nc2cc(F)c(F)cc2n1S(=O)(=O)c1ccc(C(F)(F)F)cc1 | 3.2 | 11 | – | 3

More lines, main results first:

Row | IC50 (Hepatitis B virus) [µM] | SMILES | CC50 (HepG2 [1]) [µM] | Activity (Hepatitis B virus) | Selectivity index (HepG2 [2])
22 | 0.38 | Nc1ccn([C@@H]2CS[C@H](CO)O2)c(=O)n1 [LAMIVUDINE] | > 1000 | – | >2632
23 | 0.68 | Cc1ccc(S(=O)(=O)n2c(CCN3C(=O)C=CC3=O)nc3cc(Cl)c(Cl)cc32)cc1 | 33 | – | 49
24 | 0.7 | Cc1ccc(Cn2c(CCN3C(=O)c4ccccc4C3=O)nc3cc(Cl)c(Cl)cc32)cc1 | > 500 | – | >714
25 | 0.34 | Cc1ccc(S(=O)(=O)n2c(CCCN3C(=O)c4ccccc4C3=O)nc3cc(Cl)c(Cl)cc32)cc1 | 13 | – | 38
26 | 0.7 | CC(C)c1ccc(S(=O)(=O)n2c(CCN3C(=O)c4ccccc4C3=O)nc3cc(Cl)c(Cl)cc32)cc1 | 17 | – | 24
27 | 0.5 | Cc1ccc(S(=O)(=O)n2c(CN3C(=O)c4ccccc4C3=O)nc3cc(Cl)c(Cl)cc32)cc1 | 90 | – | 180
28 | 0.64 | O=C1c2ccccc2C(=O)N1CCc1nc2cc(F)c(F)cc2n1S(=O)(=O)c1ccccc1[N+](=O)[O-] | 77 | – | 120
29 | 0.9 | Cn1c(CCN2C(=O)c3ccccc3C2=O)nc2cc(Cl)c(Cl)cc21 | > 1000 | – | >1111
30 | 0.14 | O=C1c2ccccc2C(=O)N1CCc1nc2cc(F)c(F)cc2n1S(=O)(=O)c1cccc([N+](=O)[O-])c1 | 10 | – | 71
31 | 1.2 | Cc1ccc(S(=O)(=O)n2c(CCN3C(=O)c4ccccc4C3=O)nc3cc(F)c(F)cc32)cc1 | 31 | – | 26
